Hits are enriched below; roughly 4% of the tested compounds scored in any of these assays.
DAGLB inhibitor = diacylglycerol lipase beta (human) inhibition; Q8NCG7; HEK293T DAGLB membrane lysate, EnzChek fluorogenic substrate; inhibition, % at 5.17 µM; actives 0.059% (n = 340,000); AID 504411; in the data active = inhibition above about 34%;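 also: 0% = enzyme with vehicle and 100% = wells lacking enzyme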
Target sequence (Q8NCG7 whole entry, looked up): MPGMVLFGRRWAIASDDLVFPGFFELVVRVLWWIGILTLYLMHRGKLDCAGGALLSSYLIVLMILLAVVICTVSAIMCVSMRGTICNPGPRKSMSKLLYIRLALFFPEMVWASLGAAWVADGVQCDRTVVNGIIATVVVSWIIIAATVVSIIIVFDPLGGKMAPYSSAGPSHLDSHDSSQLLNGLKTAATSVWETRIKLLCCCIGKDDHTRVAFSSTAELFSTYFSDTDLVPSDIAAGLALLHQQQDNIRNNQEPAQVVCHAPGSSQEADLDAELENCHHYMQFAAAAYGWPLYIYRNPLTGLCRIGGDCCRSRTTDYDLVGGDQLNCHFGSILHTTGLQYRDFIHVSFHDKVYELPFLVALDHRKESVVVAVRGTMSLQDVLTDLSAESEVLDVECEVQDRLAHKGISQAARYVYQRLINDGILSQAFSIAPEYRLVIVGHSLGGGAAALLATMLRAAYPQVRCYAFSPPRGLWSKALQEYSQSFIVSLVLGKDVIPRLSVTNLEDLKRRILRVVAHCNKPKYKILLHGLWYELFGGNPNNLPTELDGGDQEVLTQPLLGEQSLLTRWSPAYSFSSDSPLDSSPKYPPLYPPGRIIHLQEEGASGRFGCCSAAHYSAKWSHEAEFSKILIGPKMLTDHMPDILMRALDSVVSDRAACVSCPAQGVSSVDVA
TAAR1 ag = agonists of human TAAR1. Q96RJ0. CHO RD-HGA16 TAAR1, Fluo-8 calcium fluorescence; vehicle wells 0%, saturating PEA agonist 100%. activation, % at 3 µM. actives 0.99% (n = 360,000);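 active = activation above the mean activation of all test compounds in the run plus 3 SD, cut at about 38% in these data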
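Assay system – CHO-derived RD-HGA16 cells with stable Gα16 and human TAAR1 · Compound dosing – one-point dosing at 3 µM (nominal) · Incubation – 17-24 h seeding, 75 min 37 °C dye, 30 min RT · Measured by – kinetic Fluo-8 calcium fluorescence · Control set – DMSO vehicle as 0%, PEA at EC100 as 100% · Repeats – single well for each compound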
GPR7 antag = human neuropeptides B/W receptor 1 antagonism | P48145 | GPR7-expressing cells, fluorescence antagonist assay | inhibition, % at 4.4 µM | actives 1.1% (n = 290,000) | AID 1861; in the data active = inhibition above about 16%, passing the limit was not always enough;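 also: cells stimulated with the agonist NPW; 0% = agonist with vehicle and 100% = vehicle without agonist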
MPTP inh = blocks calcium-induced mitochondrial swelling; isolated mouse mitochondria, Ca2+ swelling absorbance, 30 min; inhibition, % at 10 µM; actives 1.4% (n = 360,000);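 active = inhibition of 50% or more, scaled per plate between neutral and stimulator controls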;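 also: 0% = DMSO wells given calcium and 100% = 1 mM EGTA wells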
TAAR1 antag = antagonists of human TAAR1; Q96RJ0; CHO RD-HGA16 TAAR1, Fluo-8 calcium fluorescence, antagonist; inhibition, % at 3 µM; actives 1.5% (n = 360,000); AID 624466;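 active = inhibition above a per-plate cutoff, the mean inhibition of test compounds on that plate plus 3 SD, cut at about 49% in these data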;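 also: 0% = DMSO plus EC80 beta-PEA response and 100% = DMSO alone without agonist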
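Material: CHO RD-HGA16 cells bearing hTAAR1; compound dosing: one-point dosing, 3 µM nominal final; schedule: dye loading 75 min at 37 °C, then 30 min room temperature; measured by: calcium fluorescence with Fluo-8; control set: vehicle and agonist controls; replication: n of 1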
TAAR1 ag confirm = confirmation of human TAAR1 agonists; shares compounds with TAAR1 ag; activation, % at 3 µM; actives 82% (n = 2,400); CHO RD-HGA16 TAAR1, Fluo-8 calcium fluorescence; scaled: DMSO 0%, maximal phenethylamine 100%;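 active = activation above a cutoff set at the run's mean compound activation plus 3 SD, cut at about 39% in these data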
Ga16 nonsel ag = nonselective agonism, TAAR1 counter-screen | shares compounds with TAAR1 ag | CHO-Ga16 parental, Fluo-8 calcium fluorescence; normalized to maximal ATP response, DMSO zero | activation, % at 3 µM | actives 50% (n = 2,400);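 active = activation above the run cutoff, the mean activation over all tested wells plus 3 SD, cut at about 12% in these data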;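 also: 0% = DMSO wells and 100% = maximal ATP response on the peak over basal ratio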
TAAR1 desensitize = human TAAR1 agonist that also desensitizes the receptor; shares compounds with TAAR1 ag; actives 46% (n = 2,400); CHO RD-HGA16 hTAAR1, Fluo-8 calcium, beta-PEA response inhibition; inhibition, % at 3 µM; AID 651951;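 active = inhibition above the run cutoff, the mean inhibition of all test compounds plus 3 SD, cut at about 49% in these data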;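 also: beta-PEA stimulus applied at its EC80; loss of beta-PEA calcium signal after compound pretreatment read as receptor desensitization; 0% = DMSO with beta-PEA at EC80 and 100% = DMSO alone without agonist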
Ga16 nonsel ant = nonselective Ga16 antagonist in TAAR1 agonist counter-screen; actives 39% (n = 2,400); CHO-Ga16 ATP-induced calcium, Fluo-8 fluorescence; inhibition, % at 3 µM; shares compounds with TAAR1 ag;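 active = inhibition above the plate's mean compound inhibition plus 3 SD, computed per plate, cut at about 22% in these data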;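 also: 0% = EC80 ATP with DMSO and 100% = DMSO wells without ATP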
An asterisk follows results filed as active.

Results for CCCS(=O)(=O)NC(=O)C1(C)CCCN(C(=O)CCc2cccs2)C1 (centres undefined) ?
TAAR1 ag: 0.6; MPTP inh: 0.2; TAAR1 antag: -17.4

Results for CCc1ccccc1NC(=O)Nc1ccc2c(c1)OCO2 ?
DAGLB inhibitor: 0.4; TAAR1 ag: 63.7*; GPR7 antag: -9.2; MPTP inh: 5.2; TAAR1 antag: 42.9; TAAR1 ag confirm: 2.5; Ga16 nonsel ag: 4.9; TAAR1 desensitize: 2.9; Ga16 nonsel ant: 8.5

What do the screens show for `CCCCc1cc(=O)oc2cc(C)cc(OCC(=O)N[C@@H](CSCc3ccccc3)C(=O)O)c12`?
DAGLB inhibitor: 3.2; TAAR1 ag: 59.9*; GPR7 antag: 0.6; MPTP inh: -0.3; TAAR1 antag: 15.1; TAAR1 ag confirm: 84.1*; Ga16 nonsel ag: 43.7*; TAAR1 desensitize: 28.3; Ga16 nonsel ant: 13.7

How did O=C(Nc1cccnc1)c1ccc(S(=O)(=O)c2ccccc2)cc1 do in these assays?
DAGLB inhibitor: 2.1; TAAR1 ag: 12.4; GPR7 antag: -2.0; MPTP inh: 0.9; TAAR1 antag: 6.0

How did O=C(C[C@@H]1CC[C@H](NC(=O)Cc2ccccn2)[C@@H](CO)O1)NCCc1ccccc1 do in these assays?
TAAR1 ag: 47.0*; MPTP inh: -0.6; TAAR1 antag: -11.3; TAAR1 ag confirm: 62.6*; Ga16 nonsel ag: 1.6; TAAR1 desensitize: 11.8; Ga16 nonsel ant: 7.7

Results for Cc1cc(/C=C(\C#N)C(=O)Nc2ccc(F)cc2)c(C)n1-c1ccc(N2CCOCC2)c([N+](=O)[O-])c1 ?
DAGLB inhibitor: -1.3; TAAR1 ag: 68.8*; GPR7 antag: 2.2; MPTP inh: -0.3; TAAR1 antag: 20.6; TAAR1 ag confirm: 24.1; Ga16 nonsel ag: 9.7; TAAR1 desensitize: 30.9; Ga16 nonsel ant: 28.1*

How did COC(=O)[C@H](NC(=O)c1cc(-c2ccccc2)sc1N)C(C)C do in these assays?
TAAR1 ag: -2.2; MPTP inh: 0.8; TAAR1 antag: -22.4

What do the screens show for `O=C(Cc1nnc(NC(=O)Nc2ccccc2)s1)NCc1ccccc1`?
DAGLB inhibitor: 4.1; TAAR1 ag: 59.5*; GPR7 antag: -19.0; MPTP inh: 2.8; TAAR1 antag: 39.1; TAAR1 ag confirm: 79.7*; Ga16 nonsel ag: 1.7; TAAR1 desensitize: 63.9*; Ga16 nonsel ant: 9.8

Results for COc1ccccc1CCNC(=O)C1CCCO1 (centres undefined) ?
DAGLB inhibitor: 0.7; TAAR1 ag: 43.2*; GPR7 antag: -12.4; MPTP inh: -0.1; TAAR1 antag: 12.6; TAAR1 ag confirm: 73.0*; Ga16 nonsel ag: 1.6; TAAR1 desensitize: 29.8; Ga16 nonsel ant: 5.5

What do the screens show for `COc1ccccc1CCn1cnc(-c2ccccc2OC)c1CC(C)C`?
TAAR1 ag: 33.7; TAAR1 antag: 7.0

What do the screens show for `CN(c1ccccc1)S(=O)(=O)c1cccc(C(=O)Nc2cccc(C(=O)NC3CC3)c2)c1`?
DAGLB inhibitor: 0.1; TAAR1 ag: 10.9; MPTP inh: 1.5; TAAR1 antag: 16.7

How did CCOc1ccc(NC(=O)CN(C)C(=O)c2cc3c(s2)CCC3)cc1OCC do in these assays?
DAGLB inhibitor: -1.3; TAAR1 ag: -1.4; MPTP inh: 1.4; TAAR1 antag: -16.4

Results for COc1ccc(C=NCC2COc3ccccc3O2)cc1OC (centres undefined) ?
DAGLB inhibitor: 0.1; TAAR1 ag: 66.6*; GPR7 antag: -10.5; MPTP inh: 1.4; TAAR1 antag: 13.8; TAAR1 ag confirm: 77.2*; Ga16 nonsel ag: 1.3; TAAR1 desensitize: 76.5*; Ga16 nonsel ant: 5.6

Results for CCOCCC(=O)Nc1ccc2c(c1)c(=O)n(C)n2C/C=C/c1ccccc1 ?
TAAR1 ag: 0.3; MPTP inh: 0.8; TAAR1 antag: 1.9

What do the screens show for `Nc1nc(N)c2cc(CNc3ccc(Cl)c(Cl)c3)ccc2n1`?
DAGLB inhibitor: 3.5; TAAR1 ag: 64.0*; MPTP inh: 28.6; TAAR1 antag: 53.4*; TAAR1 ag confirm: 79.8*; Ga16 nonsel ag: 42.4*; TAAR1 desensitize: 74.0*; Ga16 nonsel ant: 65.7*

Results for O=C(Cn1nnc(-c2ccc(F)cc2)n1)NC(=O)NC1CCCCC1 ?
DAGLB inhibitor: -1.5; TAAR1 ag: 10.5; MPTP inh: 2.2; TAAR1 antag: -25.8

How did CCN(CC)S(=O)(=O)c1ccc(Oc2ccccc2OC)cc1 do in these assays?
DAGLB inhibitor: -3.8; TAAR1 ag: 3.3; GPR7 antag: -6.8; MPTP inh: 0.1; TAAR1 antag: -12.2

Results for CCOc1cc(/C=C2/SC(=S)NC2=O)ccc1OC(=O)c1ccco1 ?
DAGLB inhibitor: 13.4; TAAR1 ag: -0.6; GPR7 antag: -0.6; MPTP inh: 3.6; TAAR1 antag: 10.9

Results for Cc1ccc(-c2c(C(=O)N/N=C/c3ccc(OC(C)C)cc3)nnn2-c2nonc2N)cc1 ?
DAGLB inhibitor: -4.4; TAAR1 ag: 130.5*; GPR7 antag: -8.2; MPTP inh: -1.5; TAAR1 antag: 70.2*; TAAR1 ag confirm: 124.7*; Ga16 nonsel ag: 94.3*; TAAR1 desensitize: 57.2*; Ga16 nonsel ant: 45.6*

How did CCCCCCCCN1C(=O)[C@@H](CC(=O)NCCCOC)C[C@@]2(C(=O)OC)C1=C[C@H](C1CCCC1)O[C@@H]2C do in these assays?
TAAR1 ag: -2.4; TAAR1 antag: -19.3

What do the screens show for `COC(=O)c1sccc1S(=O)(=O)N1CCCC(N(C)CCc2ccccn2)C1` (centres undefined)?
DAGLB inhibitor: -0.5; TAAR1 ag: 1.9; GPR7 antag: 21.6; MPTP inh: -2.3; TAAR1 antag: 0.1

How did COc1ccc(CC(=O)NC(=S)Nc2ccc(S(N)(=O)=O)cc2)cc1 do in these assays?
DAGLB inhibitor: -0.5; TAAR1 ag: 80.9*; GPR7 antag: 19.8; MPTP inh: -0.5; TAAR1 antag: 28.4; TAAR1 ag confirm: 88.2*; Ga16 nonsel ag: 39.6*; TAAR1 desensitize: 46.5; Ga16 nonsel ant: 27.9*

How did COc1ccc(Sc2cccc(Cl)c2)c(C(=O)O)c1 do in these assays?
TAAR1 ag: -1.3; TAAR1 antag: -14.5

How did COc1ccc([C@@H]2C[C@H]3[C@@H](CN2S(=O)(=O)c2ccccc2)C(=O)C[C@@H](c2ccccc2F)N3S(=O)(=O)c2ccc(C)cc2)cc1 do in these assays?
DAGLB inhibitor: -7.6; TAAR1 ag: 4.1; MPTP inh: 0.2; TAAR1 antag: -11.0

Screening results: PubChem, several laboratories
